Values after ≈ are worked out from the molar mass of the structure shown. Active and inactive are the calls of the source. The rule behind the calls is not given here.
How the values were obtained:
Escherichia coli = test: Antibacterial activity against Escherichia coli TISTR 780 by two-fold broth dilution method; type: functional
Salmonella typhimurium = test: Antibacterial activity against Salmonella typhimurium TISTR 292 by two-fold broth dilution method; type: functional, Salmonella enterica subsp. enterica serovar Typhimurium
Staphylococcus aureus [1] = test: Antibacterial activity against methicillin-resistant Staphylococcus aureus SK1 at >128 ug/mL by two-fold broth dilution method; type: functional, organism-based
Outline: (§1)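 MRSA SK1 was tested in a panel with Gram-positive S. aureus TISTR 1466 and Gram-negative E. coli TISTR 780 and S. typhimurium TISTR 292. Values are in μg/mL.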

Staphylococcus aureus [2] = test: Antibacterial activity against Staphylococcus aureus TISTR 1466 at >128 ug/mL by two-fold broth dilution method; type: functional, organism-based
Staphylococcus aureus [3] = test: Antibacterial activity against methicillin-resistant Staphylococcus aureus SK1 by two-fold broth dilution method; type: functional; outline: as §1
Staphylococcus aureus [4] = test: Antibacterial activity against Staphylococcus aureus TISTR 1466 by two-fold broth dilution method; type: functional

| Compound | MIC (Escherichia coli) [µg/mL] | MIC (Salmonella typhimurium; Salmonella enterica) [µg/mL] | MIC (Staphylococcus aureus [1]) | MIC (Staphylococcus aureus [2]) | MIC (Staphylococcus aureus [3]) [µg/mL] | MIC (Staphylococcus aureus [4]) | MIC (Salmonella typhimurium; Salmonella enterica subsp. enterica serovar Typhimurium) [µg/mL] |
| --- | --- | --- | --- | --- | --- | --- | --- |
| COc1c(O)ccc2c(=O)c3c(O)c4c(c(CC=C(C)C)c3oc12)OC(C)(C)C=C4 | 128 (≈ 313 µM) | 128 (≈ 313 µM) | inactive | inactive |  |  |  |
| C=CC(C)(C)c1c2c(c(O)c3c(=O)c4ccc(O)c(OC)c4oc13)C=CC(C)(C)O2 | 128 (≈ 313 µM) | 128 (≈ 313 µM) |  |  | 4 (≈ 9.79 µM) | 2 µg/mL (≈ 4.9 µM) |  |
| C=C(C)CC[C@@H]1C[C@]23CC4C(C)(C)c5ccccc5C(=O)C45C(=O)[C@@](CC=C(C)C)(C[C@@]1(C)[C@]52O)C3=O (relative stereo) | 128 (≈ 256 µM) | 128 (≈ 256 µM) | inactive |  |  | 128 µg/mL (≈ 256 µM) |  |
| C=C(C)CC[C@@H]1C[C@@]2(CC=C(C)C)C(=O)[C@]3(CC=C(C)C)C[C@@]1(C)C2(O)/C(=C(/O)c1ccccc1)C3=O (relative stereo) | 128 (≈ 255 µM) | 128 (≈ 255 µM) |  |  | 64 (≈ 127 µM) | 64 µg/mL (≈ 127 µM) |  |
| COc1c(CC=C(C)C)c(O)c2c(=O)c3ccc(O)c(OC)c3oc2c1CC=C(C)C [DOITUNGGARCINONE C] | 128 (≈ 302 µM) |  |  |  | 128 (≈ 302 µM) | 128 µg/mL (≈ 302 µM) |  |
| COc1c(CC=C(C)C)c(O)c2c(=O)c3ccc(O)c(O)c3oc2c1CC=C(C)C [DULXANTHONE B] | 128 (≈ 312 µM) | 128 (≈ 312 µM) |  |  | 16 (≈ 39 µM) | 32 µg/mL (≈ 78 µM) |  |
| CC(C)=CCc1c(O)c(CC=C(C)C)c2oc3c(O)ccc(O)c3c(=O)c2c1O [GARTANIN] | 128 (≈ 323 µM) | 128 (≈ 323 µM) | inactive |  |  | 128 µg/mL (≈ 323 µM) |  |
| C=CC(C)(C)c1c2c(c(O)c3c(=O)c4ccc(O)c(O)c4oc13)C=CC(C)(C)O2 [MACLURAXANTHONE] | 128 (≈ 325 µM) |  |  |  | 4 (≈ 10.1 µM) | 4 µg/mL (≈ 10.1 µM) |  |
| CC(C)=CCc1c2c(c3oc4c(O)ccc(O)c4c(=O)c3c1O)C=CC(C)(C)O2 [MORUSIGNIN J] | 128 (≈ 325 µM) |  |  |  |  | 128 µg/mL (≈ 325 µM) |  |
| CN[C@H](CC(C)C)C(=O)N[C@H]1C(=O)N[C@@H](CC(N)=O)C(=O)N[C@H]2C(=O)N[C@H]3C(=O)N[C@H](C(=O)N[C@H](C(=O)O)c4cc(O)cc(O)c4-c4cc3ccc4O)[C@H](O)c3ccc(c(Cl)c3)Oc3cc2cc(c3O[C@@H]2O[C@H](CO)[C@@H](O)[C@H](O)[C@H]2O[C@H]2C[C@](C)(N)[C@H](O)[C@H](C)O2)Oc2ccc(cc2Cl)[C@H]1O [VANCOMYCIN] |  |  |  |  |  | 0.25 µg/mL (≈ 0.173 µM) |  |
| C=C(C)CC[C@@H]1C[C@]2(CC=C(C)C)C(=O)/C(=C(\O)c3ccccc3)C(=O)[C@]3(CC=C(C)C)C[C@@]1(C)O[C@@]32O [XEROPHENONE A] | 128 (≈ 247 µM) | 128 (≈ 247 µM) |  |  | 128 (≈ 247 µM) | inactive |  |
| GENTAMICIN | 0.25 |  |  |  |  |  | 0.125 |

Reference: ChEMBL document CHEMBL2146440, “Rearranged benzophenones and prenylated xanthones from Garcinia propinqua twigs” (2012)
